From ChEMBL document CHEMBL1795344, “Design, synthesis and antitumor evaluation of phenyl N-mustard-quinazoline conjugates” (Bioorg Med Chem, 2011)
Activity calls are given as the source filed them. The rule behind the calls is not given here.

Legend:
[1] = test system: CCRF-CEM; experiment: Cytotoxicity against human taxol-resistant CCRF-CEM cells after 72 hrs by XTT assay; format: functional, cell-based
How it was run: (§1)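 CCRF-CEM and its Taxol- and vinblastine-resistant sublines were incubated 72 h, then given phenazine methosulfate-XTT for 6 h at 37 °C. Absorbance was read at 450 and 630 nm. IC50 came from median-effect analysis of dose-effect data at six or seven concentrations.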

[2] = test system: CCRF-CEM; experiment: Cytotoxicity against human CCRF-CEM cells after 72 hrs by XTT assay; format: functional, cell-based; how it was run: as §1
[3] = test system: MX1; experiment: Cytotoxicity against human MX1 cells after 72 hrs by SRB assay; format: functional, cell-based; conditions: MX1, 72 h
How it was run: (§2)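 MX-1 and HCT-116 solid tumor cells were exposed 72 h, with growth read by SRB staining on a microplate spectrophotometer. IC50 came from median-effect analysis of dose-effect data at six or seven concentrations.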

[4] = test system: HCT-116; experiment: Cytotoxicity against human HCT116 cells after 72 hrs by SRB assay; format: functional, cell-based; conditions: HCT-116, 72 h; how it was run: as §2
[5] = test system: CCRF-CEM; experiment: Ratio of IC50 for human vinblastine-resistant CCRF-CEM cells to IC50 for human CCRF-CEM cells; format: functional
[6] = test system: CCRF-CEM; experiment: Cytotoxicity against human vinblastine-resistant CCRF-CEM cells after 72 hrs by XTT assay; format: functional, cell-based; how it was run: as §1
[7] = test system: CCRF-CEM; experiment: Ratio of IC50 for human taxol-resistant CCRF-CEM cells to IC50 for human CCRF-CEM cells; format: functional
[8] = Cytotoxicity against human H1299 cells after 72 hrs by Alamar blue assay; format: functional, cell-based; conditions: NCI-H1299, 72 h
How it was run: (§3)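 H1299 and PC3 cells were exposed 72 h, then given Alamar blue for 6 h at 37 °C. Absorbance was read at 570 and 600 nm. IC50 came from median-effect analysis of dose-effect data at six or seven concentrations.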

[9] = test system: Nucleic Acid; experiment: Induction of pEGFP-N1 plasmid DNA interstrand cross-linking at 1 to 20 uM by alkaline agarose gel shift assay; format: nucleic-acid assay
How it was run: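 pEGFP-N1 plasmid DNA (1500 ng) was incubated with compound (1, 10, 20 μM) in 3 mM NaCl/1 mM sodium phosphate pH 7.4/1 mM EDTA for 2 h at 37 °C. It was then BamHI-linearized, ethanol-precipitated and denatured in 0.5 N NaOH-10 mM EDTA. Samples were run on a 0.8% alkaline agarose gel at 4 °C, 18 V for 22 h, stained with ethidium bromide.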

[10] = test system: PC-3; experiment: Cytotoxicity against human PC3 cells after 72 hrs by Alamar blue assay; format: functional, cell-based; conditions: PC-3, 72 h; how it was run: as §3
[11] = Cell cycle arrest in human H1299 cells assessed as accumulation at G2/M phase at 5 uM after 24 hrs using propidium iodide staining by flow cytometry (reference value: 21.5 +/- 0.6%); format: functional, cell-based; conditions: NCI-H1299
How it was run: (§4)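 H1299 cells were exposed 24 h, then trypsinized, PBS-washed and fixed in ice-cold 70% ethanol for 30 min. They were stained with 4 μg/mL propidium iodide in PBS containing 1% Triton X-100 and 0.1 mg/mL RNase A. Cell-cycle distribution was read by flow cytometry.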

[12] = test system: Mus musculus; experiment: Toxicity in human PC3 cells xenografted athymic nude Swiss mouse assessed as body weight loss at 55 mg/kg, iv every two days for six times relative to control; format: organism-based, PC-3; set-up: dose 55 mg/kg, route intravenous; conditions: in vivo
[13] = Cell cycle arrest in human H1299 cells assessed as accumulation at G1 phase at 5 uM after 24 hrs using propidium iodide staining by flow cytometry (reference value: 44.8 +/- 3%); format: functional, cell-based; conditions: NCI-H1299; how it was run: as §4
[14] = test system: Mus musculus; experiment: Toxicity in human MX1 cells xenografted athymic nude Swiss mouse assessed as body weight loss at 30 mg/kg, iv every two days for three times followed by 35 mg/kg, iv every two days for 5 times relative to control; format: organism-based; conditions: in vivo
[15] = Cell cycle arrest in human H1299 cells assessed as accumulation at G2/M phase at 20 uM after 24 hrs using propidium iodide staining by flow cytometry (reference value: 21.5 +/- 0.6%); format: functional, cell-based; conditions: NCI-H1299; how it was run: as §4
[16] = test system: PC-3; experiment: Anticancer activity against human PC3 cells xenografted in athymic nude Swiss mouse assessed as tumor growth inhibition at 55 mg/kg, iv every two days for six times relative to control; format: functional; set-up: scale not given: the % may be the effect or the level left
[17] = Cell cycle arrest in human H1299 cells assessed as accumulation at S phase at 20 uM after 24 hrs using propidium iodide staining by flow cytometry (reference value: 24.9 +/- 3.3%); format: functional, cell-based; conditions: NCI-H1299; how it was run: as §4
[18] = test system: Mus musculus; experiment: Toxicity in human PC3 cells xenografted athymic nude Swiss mouse assessed as mouse mortality at 55 mg/kg, iv every two days for six times; format: organism-based, PC-3; set-up: dose 55 mg/kg, route intravenous; conditions: in vivo
[19] = test system: Mus musculus; experiment: Toxicity in human MX1 cells xenografted athymic nude Swiss mouse assessed as mouse mortality at 30 mg/kg, iv every two days for three times followed by 35 mg/kg, iv every two days for 5 times; format: organism-based; conditions: in vivo
[20] = Cell cycle arrest in human H1299 cells assessed as accumulation at G1 phase at 10 uM after 24 hrs using propidium iodide staining by flow cytometry (reference value: 44.8 +/- 3%); format: functional, cell-based; conditions: NCI-H1299; how it was run: as §4
[21] = test system: MX1; experiment: Antitumor activity against human MX1 cells xenografted in athymic nude Swiss mouse assessed as tumor growth inhibition at 30 mg/kg, iv every two days for three times followed by 35 mg/kg, iv every two days for 5 times relative to control; format: functional; set-up: scale not given: the % may be the effect or the level left
[22] = Cell cycle arrest in human H1299 cells assessed as accumulation at G2/M phase at 10 uM after 24 hrs using propidium iodide staining by flow cytometry (reference value: 21.5 +/- 0.6%); format: functional, cell-based; conditions: NCI-H1299; how it was run: as §4
[23] = Cell cycle arrest in human H1299 cells assessed as accumulation at sub G1 phase at 10 uM after 24 hrs using propidium iodide staining by flow cytometry (reference value: 8.8 +/- 6.9%); format: functional, cell-based; conditions: NCI-H1299; how it was run: as §4
[24] = Cell cycle arrest in human H1299 cells assessed as accumulation at sub G1 phase at 5 uM after 24 hrs using propidium iodide staining by flow cytometry (reference value: 8.8 +/- 6.9%); format: functional, cell-based; conditions: NCI-H1299; how it was run: as §4
[25] = Cell cycle arrest in human H1299 cells assessed as accumulation at sub G1 phase at 20 uM after 24 hrs using propidium iodide staining by flow cytometry (reference value: 8.8 +/- 6.9%); format: functional, cell-based; conditions: NCI-H1299; how it was run: as §4
[26] = Cell cycle arrest in human H1299 cells assessed as accumulation at G1 phase at 20 uM after 24 hrs using propidium iodide staining by flow cytometry (reference value: 44.8 +/- 3%); format: functional, cell-based; conditions: NCI-H1299; how it was run: as §4
[27] = Cell cycle arrest in human H1299 cells assessed as accumulation at S phase at 5 uM after 24 hrs using propidium iodide staining by flow cytometry (reference value: 24.9 +/- 3.3%); format: functional, cell-based; conditions: NCI-H1299; how it was run: as §4
[28] = Cell cycle arrest in human H1299 cells assessed as accumulation at S phase at 10 uM after 24 hrs using propidium iodide staining by flow cytometry (reference value: 24.9 +/- 3.3%); format: functional, cell-based; conditions: NCI-H1299; how it was run: as §4
[29] = test system: Nucleic Acid; experiment: Induction of pEGFP-N1 plasmid DNA interstrand cross-linking at 1 to 5 uM by alkaline agarose gel shift assay; format: nucleic-acid assay

Row | Structure (SMILES) | IC50 [1] | IC50 [2] | IC50 [3] | IC50 [4] | Ratio IC50 [5] | IC50 [6] | Ratio IC50 [7] | IC50 [8] | IC50 [10] | further results
1 | O=C(Nc1ccc(N(CCCl)CCCl)cc1)Nc1ccc2ncnc(Nc3ccc(Oc4ccccc4)cc3)c2c1 | 7.99 µM | 4.77 µM | 8.47 µM | 12.4 µM | 2.28 | 10.9 µM | 1.67 |  |  | 
2 | COc1ccc(Nc2ncnc3ccc(NC(=O)Nc4ccc(N(CCCl)CCCl)cc4)cc23)cc1Cl | 3.34 µM | 0.8 µM | 5.51 µM | 5.27 µM | 4.68 | 3.75 µM | 4.17 | 6.94 µM | 8.02 µM | Activity [9]: Active
3 | O=C(Nc1ccc(N(CCCl)CCCl)cc1)Nc1ccc2ncnc(Nc3ccc(OCc4ccccn4)c(Cl)c3)c2c1 | 4.58 µM | 1.41 µM | 4.62 µM | 2.22 µM | 1.88 | 2.65 µM | 3.24 |  |  | 
4 | O=C(Nc1ccc(N(CCCl)CCCl)cc1)Nc1ccc2ncnc(Nc3ccc(F)cc3)c2c1 | 3.16 µM | 0.74 µM | 3.43 µM | 3.18 µM | 1.67 | 1.24 µM | 4.27 | 11.6 µM | 8.24 µM | Activity [9]: Active
5 | O=C(Nc1ccc(N(CCCl)CCCl)cc1)Nc1ccc2ncnc(Nc3cccc(F)c3)c2c1 | 3.46 µM | 2.51 µM | 10.1 µM | 9.62 µM | 1.7 | 4.28 µM | 1.38 |  |  | 
6 | CC[C@]1(O)C[C@@H]2CN(CCc3c([nH]c4ccccc34)[C@@](C(=O)OC)(c3cc4c(cc3OC)N(C)[C@H]3[C@@](O)(C(=O)OC)[C@H](OC(C)=O)[C@]5(CC)C=CCN6CC[C@]43[C@@H]65)C2)C1 [VINBLASTINE] |  |  |  |  | 679.5 |  | 106.2 |  |  | 
7 | O=C(Nc1ccc(N(CCCl)CCCl)cc1)Nc1ccc2ncnc(Nc3ccc(Cl)c(Cl)c3)c2c1 | 5.61 µM | 2.6 µM | 6.45 µM | 2.79 µM | 2.6 | 6.75 µM | 2.16 |  |  | 
8 | O=C(Nc1ccc(N(CCCl)CCCl)cc1)Nc1ccc2ncnc(Nc3cccc(Br)c3)c2c1 | 4.58 µM | 0.95 µM | 6.92 µM | 2.17 µM | 2.76 | 2.62 µM | 4.82 | 8.04 µM | 10.1 µM | 
9 | O=C(Nc1ccc(N(CCCl)CCCl)cc1)Nc1ccc2ncnc(Nc3ccc(Cl)c(C(F)(F)F)c3)c2c1 | 5.36 µM | 4.77 µM | 7.44 µM | 5.34 µM | 1.11 | 5.28 µM | 1.12 |  |  | 
10 | C#Cc1cccc(Nc2ncnc3ccc(NC(=O)Nc4ccc(N(CCCl)CCCl)cc4)cc23)c1 | 2.29 µM | 0.5 µM | 6.27 µM | 3.47 µM | 4.66 | 2.33 µM | 4.58 |  |  | 
11 | O=C(Nc1ccc(N(CCCl)CCCl)cc1)Nc1ccc2ncnc(Nc3cccc(C(F)(F)F)c3)c2c1 | 4.57 µM | 3.97 µM | 5.3 µM | 5.97 µM | 1.17 | 4.68 µM | 1.15 |  |  | 
12 | O=C(Nc1ccc(N(CCCl)CCCl)cc1)Nc1ccc2ncnc(Nc3cccc(Cl)c3)c2c1 | 4.56 µM | 1.66 µM | 7.84 µM | 7.46 µM | 1.96 | 3.26 µM | 2.75 | 10.5 µM | 10.4 µM | Activity [11]: 40%; Activity [12]: 11%; Activity [13]: 30.5%; Activity [14]: 3%; Activity [15]: 12.9%; Activity [16]: 27%; Activity [17]: 23.5%; Activity [9]: Active; Activity [18]: Non-toxic; Activity [19]: Non-toxic; Activity [20]: 34.8%; Activity [21]: 62%; Activity [22]: 29.3%; Activity [23]: 7.5%; Activity [24]: 8.9%; Activity [25]: 35.3%; Activity [26]: 28.3%; Activity [27]: 20.6%; Activity [28]: 28.5%
13 | COc1cc(Nc2ncnc3ccc(NC(=O)Nc4ccc(N(CCCl)CCCl)cc4)cc23)cc(OC)c1OC | 12.3 µM | 0.38 µM | 4.02 µM | 2.24 µM | 64.5 | 24.5 µM | 32.42 | 10.3 µM | 11 µM | 
14 | O=C(Nc1ccc(N(CCCl)CCCl)cc1)Nc1ccc2ncnc(Nc3ccc(F)c(Br)c3)c2c1 | 4.4 µM | 2.68 µM | 7.1 µM | 5.99 µM | 1.77 | 4.74 µM | 1.64 |  |  | 
15 | N[C@@H](Cc1ccc(N(CCCl)CCCl)cc1)C(=O)O |  |  |  |  |  |  |  |  |  | Activity [29]: Active
16 | COc1cccc(Nc2ncnc3ccc(NC(=O)Nc4ccc(N(CCCl)CCCl)cc4)cc23)c1 | 3.58 µM | 1.32 µM | 2.59 µM | 2.44 µM | 2.56 | 3.38 µM | 2.71 | 8.79 µM | 9.44 µM | 
17 | O=C(Nc1ccc(N(CCCl)CCCl)cc1)Nc1ccc2ncnc(Nc3ccc(Br)cc3)c2c1 | 8.79 µM | 4.64 µM | 6.71 µM | 7.79 µM | 1.7 | 7.88 µM | 1.89 |  |  | 
18 | CC(=O)O[C@H]1C(=O)[C@@]2(C)[C@H]([C@H](OC(=O)c3ccccc3)[C@]3(O)C[C@H](OC(=O)[C@H](O)[C@@H](NC(=O)c4ccccc4)c4ccccc4)C(C)=C1C3(C)C)[C@]1(OC(C)=O)CO[C@@H]1C[C@@H]2O [PACLITAXEL] |  |  |  |  | 423 |  | 143 |  |  | 
